In brackets after ≈: the same amount, converted by molar mass.
How the values were obtained:
[1] = molecular target: T1, ATP-dependent RNA helicase SUPV3L1, mitochondrial (Homo sapiens, UniProt Q8IYB8); assay: Inhibitory activity determined against human Suv3 helicase using DNA as substrate
T1 sequence (Q8IYB8 whole entry): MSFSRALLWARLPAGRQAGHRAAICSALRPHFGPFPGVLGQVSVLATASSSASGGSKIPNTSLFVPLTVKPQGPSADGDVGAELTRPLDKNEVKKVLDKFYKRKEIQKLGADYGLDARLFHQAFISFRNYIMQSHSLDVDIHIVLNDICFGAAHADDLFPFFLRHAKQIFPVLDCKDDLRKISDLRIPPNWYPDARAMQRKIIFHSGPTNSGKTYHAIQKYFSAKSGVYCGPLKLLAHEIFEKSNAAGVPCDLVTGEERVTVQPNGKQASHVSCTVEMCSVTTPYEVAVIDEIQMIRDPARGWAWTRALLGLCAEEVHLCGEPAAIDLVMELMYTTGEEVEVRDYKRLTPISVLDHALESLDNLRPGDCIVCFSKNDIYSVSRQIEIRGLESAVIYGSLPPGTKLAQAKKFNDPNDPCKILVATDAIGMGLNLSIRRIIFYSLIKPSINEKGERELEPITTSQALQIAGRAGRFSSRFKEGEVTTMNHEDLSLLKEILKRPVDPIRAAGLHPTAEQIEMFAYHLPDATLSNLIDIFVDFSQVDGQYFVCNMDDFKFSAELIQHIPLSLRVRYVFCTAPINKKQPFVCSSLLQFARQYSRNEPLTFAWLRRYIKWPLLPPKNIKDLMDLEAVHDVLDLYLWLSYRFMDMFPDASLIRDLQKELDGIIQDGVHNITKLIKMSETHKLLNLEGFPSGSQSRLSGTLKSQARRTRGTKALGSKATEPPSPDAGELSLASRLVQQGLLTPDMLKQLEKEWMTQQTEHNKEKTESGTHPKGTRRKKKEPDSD
Method in brief: (§1)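 Human Suv3(Δ1-159), expressed in E. coli from pQE60, 0.2 pmol per assay. Substrate: partially hybridized 32P-labelled DNA or RNA duplex (per line), 4.7 pM nucleotide base. Run with ATP at its Km of 4.2 µM in Tris/HCl pH 7.5 with MgCl2, 30 min at 30 °C. Released strand separated by TBE-PAGE and quantified by 32P counting. IC50 is 50% of control unwinding; representative of three experiments.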

West Nile virus [2] = assay: Inhibitory activity determined against west nile virus (WNV) NTPase/helicase (NTPase/helicase Non structural protein 3) using DNA as substrate; format: functional
Method in brief: (§2)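 WNV NTPase/helicase (2 pmol), purified from culture medium of virus-infected Vero E6 cells, unwinding a partially hybridized 32P 5'-labelled duplex (26-mer release strand on 40-mer template; DNA or RNA per line, 4.7 pM nucleotide base). Conditions: ATP at Km (9.5 µM), 20 mM Tris/HCl pH 7.5, 2 mM MgCl2, 30 min at 30 °C. Released strand resolved on TBE-PAGE and its radioactivity counted. IC50 is 50% of compound-free unwinding; representative of three independent experiments.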

West Nile virus [3] = assay: Inhibitory activity determined against west nile virus (WNV) NTPase/helicase (NTPase/helicase Non structural protein 3) using RNA as substrate; format: functional; method in brief: as §2
[4] = molecular target: T1, ATP-dependent RNA helicase SUPV3L1, mitochondrial; assay: Inhibitory activity against human Suv3 helicase using RNA as substrate; method in brief: as §1
West Nile virus [5] = assay: Inhibitory activity against west nile virus (WNV) NTPase/helicase (NTPase/helicase Non structural protein 3) using RNA as substrate; format: functional; method in brief: as §2
West Nile virus [6] = assay: Inhibitory activity against west nile virus (WNV) NTPase/helicase (NTPase/helicase Non structural protein 3) using DNA as substrate; format: functional; method in brief: as §2

| SMILES | IC50 [1] [µM] | IC50 (West Nile virus [2]) [µg/mL] | IC50 (West Nile virus [3]) [µg/mL] | IC50 [4] [µM] | ED200 (West Nile virus [5]) [µg/mL] | ED200 (West Nile virus [6]) [µg/mL] |
| --- | --- | --- | --- | --- | --- | --- |
| CCCCCCCCCCCCNc1nc(=O)c2c(ncn2Cc2ccc(OC)cc2)c(=O)[nH]1 | > 1070 | 5 (≈ 10.7 µM) | 1 (≈ 2.14 µM) | > 1070 |  |  |
| CCCCCCCCCCCCNc1nc(=O)c2c(ncn2[C@@H]2C[C@H](O)[C@@H](CO)O2)c(=O)[nH]1 | 539 | 3 (≈ 6.47 µM) | 100 (≈ 216 µM) | 324 |  |  |
| CCCCCCCCCCCCNc1nc(=O)c2c(ncn2[C@H]2C[C@H](O)[C@@H](CO)O2)c(=O)[nH]1 | 6.47 | 3 (≈ 6.47 µM) | 1.5 (≈ 3.24 µM) | > 1080 |  |  |
| CCCCCCCCCCCCNc1nc(O)c2ncnc-2c(O)n1 | > 1440 | > 500 | > 500 | > 1440 |  |  |
| CCCCCCCCNc1nc(=O)c2ncn([C@@H]3O[C@H](CO)[C@@H](O)C3O)c2c(=O)[nH]1 (single isomer, unassigned) |  | > 300 |  |  |  |  |
| CCCCCCCCCCNc1nc(=O)c2ncn([C@@H]3O[C@H](CO)[C@@H](O)C3O)c2c(=O)[nH]1 (single isomer, unassigned) | > 1110 | 30 (≈ 66.4 µM) | 300 (≈ 664 µM) | 1110 |  |  |
| CCCCCCCCCCCCNc1nc(=O)c2ncn([C@@H]3O[C@H](CO)[C@@H](O)C3O)c2c(=O)[nH]1 (single isomer, unassigned) | > 1040 | 1 (≈ 2.09 µM) | 10 (≈ 20.9 µM) | 313 |  |  |
| CCCCCCCCCCCCCCNc1nc(=O)c2ncn([C@@H]3O[C@H](CO)[C@@H](O)C3O)c2c(=O)[nH]1 (single isomer, unassigned) | 591 | 3 (≈ 5.91 µM) | > 500 | 59.1 |  |  |
| CCCCCCCCCCCCCCCCNc1nc(=O)c2ncn([C@@H]3O[C@H](CO)[C@@H](O)C3O)c2c(=O)[nH]1 (single isomer, unassigned) | > 933 | 250 (≈ 467 µM) | 500 (≈ 933 µM) | 56 |  |  |
| CCCCCCCCCCCCCCCCCCNc1nc(=O)c2ncn([C@@H]3O[C@H](CO)[C@@H](O)C3O)c2c(=O)[nH]1 (single isomer, unassigned) | > 887 | 5 (≈ 8.87 µM) | 100 (≈ 177 µM) | 53.2 |  |  |
| CCCCCCCNc1nc(=O)c2c(ncn2C2O[C@H](CO)[C@@H](O)C2O)c(=O)[nH]1 (single isomer, unassigned) |  | > 300 |  |  |  |  |
| CCCCCNc1nc(=O)c2c(ncn2C2O[C@H](CO)[C@@H](O)C2O)c(=O)[nH]1 (single isomer, unassigned) |  | > 300 |  |  |  |  |
| CCCNc1nc(=O)c2c(ncn2C2O[C@H](CO)[C@@H](O)C2O)c(=O)[nH]1 (single isomer, unassigned) |  | > 300 |  |  |  |  |
| CCNc1nc(=O)c2c(ncn2C2O[C@H](CO)[C@@H](O)C2O)c(=O)[nH]1 (single isomer, unassigned) |  | > 300 |  |  |  |  |
| CNc1nc(=O)c2c(ncn2C2O[C@H](CO)[C@@H](O)C2O)c(=O)[nH]1 (single isomer, unassigned) |  | > 300 |  |  |  |  |
| CCCCNc1nc(=O)c2c(ncn2C2O[C@H](CO)[C@@H](O)C2O)c(=O)[nH]1 (single isomer, unassigned) |  | > 300 |  |  |  |  |
| CCCCCCNc1nc(=O)c2c(ncn2C2O[C@H](CO)[C@@H](O)C2O)c(=O)[nH]1 (single isomer, unassigned) |  | > 300 |  |  |  |  |
| CN(C)c1nc(=O)c2c(ncn2C2O[C@H](CO)[C@@H](O)C2O)c(=O)[nH]1 (single isomer, unassigned) |  | > 300 |  |  |  |  |
| O=c1nc(NCCCc2ccccc2)[nH]c(=O)c2c1ncn2C1O[C@H](CO)[C@@H](O)C1O (single isomer, unassigned) |  | > 500 |  |  |  |  |
| O=c1nc(NCCc2ccccc2)[nH]c(=O)c2c1ncn2C1O[C@H](CO)[C@@H](O)C1O (single isomer, unassigned) |  | > 500 |  |  |  |  |
| O=c1nc(NCc2ccccc2)[nH]c(=O)c2c1ncn2C1O[C@H](CO)[C@@H](O)C1O (single isomer, unassigned) |  | > 500 |  |  |  |  |
| O=c1nc(Nc2ccccc2)[nH]c(=O)c2c1ncn2C1O[C@H](CO)[C@@H](O)C1O (single isomer, unassigned) | > 1290 |  |  | > 1290 | 100 | 300 |
| O=c1nc(NCCCCc2ccccc2)[nH]c(=O)c2c1ncn2C1O[C@H](CO)[C@@H](O)C1O (single isomer, unassigned) |  | > 500 |  |  |  |  |
